Laboratory results as given in ChEMBL document CHEMBL1154674, “Synthesis and evaluation of three 18F-labeled aminophenylbenzothiazoles as amyloid imaging agents” (J Med Chem, 2009).

Target: Amyloid-beta precursor protein (Homo sapiens, UniProt P05067)
Assay: Displacement of [125I]IMPY from beta-amyloid plaques in Alzheimer's disease patient brain homogenate
Type: tissue-based
Procedure, shortened: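 Test compound was added at 10^-5–10^-10 M, serially diluted in PBS containing 0.1% BSA. Nonspecific binding was defined with 600 nM unlabeled IMPY. Incubation was 37 °C for 2 h, followed by GF/B vacuum filtration, PBS washes and γ counting. Ki came from nonlinear regression.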

Chain of Amyloid-beta precursor protein (P05067 whole entry): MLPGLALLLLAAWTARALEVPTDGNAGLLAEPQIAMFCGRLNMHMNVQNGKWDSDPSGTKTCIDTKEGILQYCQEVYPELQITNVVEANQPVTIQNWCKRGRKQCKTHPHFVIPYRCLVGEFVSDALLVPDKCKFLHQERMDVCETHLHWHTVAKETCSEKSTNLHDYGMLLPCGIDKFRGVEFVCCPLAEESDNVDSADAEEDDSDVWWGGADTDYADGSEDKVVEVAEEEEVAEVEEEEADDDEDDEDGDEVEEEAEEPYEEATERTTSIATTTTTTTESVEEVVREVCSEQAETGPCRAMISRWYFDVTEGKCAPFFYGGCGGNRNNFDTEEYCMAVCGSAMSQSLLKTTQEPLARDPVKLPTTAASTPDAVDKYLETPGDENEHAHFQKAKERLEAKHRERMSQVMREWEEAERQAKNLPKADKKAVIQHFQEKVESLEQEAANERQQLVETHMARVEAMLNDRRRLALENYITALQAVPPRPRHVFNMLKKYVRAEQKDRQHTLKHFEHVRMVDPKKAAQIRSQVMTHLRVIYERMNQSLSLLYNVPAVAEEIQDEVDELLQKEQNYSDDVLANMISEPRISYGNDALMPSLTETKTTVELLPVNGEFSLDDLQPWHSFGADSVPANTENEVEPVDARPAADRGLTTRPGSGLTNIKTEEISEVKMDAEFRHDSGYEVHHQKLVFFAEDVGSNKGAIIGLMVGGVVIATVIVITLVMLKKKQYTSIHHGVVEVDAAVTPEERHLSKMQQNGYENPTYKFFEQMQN

| Ki [nM] | SMILES |
| --- | --- |
| 10 | Nc1ccc2nc(-c3ccc(F)cc3)sc2c1 |
| 4.1 | CNc1ccc2nc(-c3ccc(F)cc3)sc2c1 |
